From ChEMBL document CHEMBL3826895, “Pterin-sulfa conjugates as dihydropteroate synthase inhibitors and antibacterial agents” (Bioorg Med Chem Lett, 2016)
In brackets after ≈: the same amount, converted by molar mass.

How the values were obtained:
[1] = tested on: Escherichia coli; test: Antibacterial activity against Escherichia coli K-12 in M9 minimal media by turbidometric method; format: functional
[2] = biological target: T1, Dihydropteroate synthase (Bacillus anthracis, UniProt Q81VW8); test: Inhibition of fluorescein-labeled probe binding to Bacillus anthracis N-terminal His-tagged DHPS incubated for 1 hr in presence of sodium pyrophosphate by fluorescence polarization assay
T1 sequence (Q81VW8 whole entry): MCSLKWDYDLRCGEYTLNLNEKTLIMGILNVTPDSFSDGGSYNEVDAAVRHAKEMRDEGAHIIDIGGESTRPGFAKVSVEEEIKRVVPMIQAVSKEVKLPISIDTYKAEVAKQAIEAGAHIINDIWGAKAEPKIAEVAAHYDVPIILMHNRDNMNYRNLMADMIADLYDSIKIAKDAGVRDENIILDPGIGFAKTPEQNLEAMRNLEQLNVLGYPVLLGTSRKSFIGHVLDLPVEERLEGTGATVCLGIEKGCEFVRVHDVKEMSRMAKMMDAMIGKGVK
In short: (§1)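 Competition binding of test compounds against a probe on B. anthracis DHPS, read by fluorescence polarization as displacement of the probe; run without added pyrophosphate or with 2 mM sodium pyrophosphate, the DHPS reaction byproduct, to confirm site-specific binding; IC50 values derived from probe displacement.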

[3] = tested on: Escherichia coli; test: Antibacterial activity against Escherichia coli K-12 in M9 minimal media in presence of methionine by turbidometric method; format: functional
[4] = tested on: Escherichia coli; test: Antibacterial activity against Escherichia coli K-12 in M9 minimal media in presence of folate precursor PABA by turbidometric method; format: functional
[5] = biological target: T1, Dihydropteroate synthase; test: Inhibition of fluorescein-labeled probe binding to Bacillus anthracis N-terminal His-tagged DHPS incubated for 1 hr by fluorescence polarization assay; in short: as §1

Compound | MIC [1] [µM] | IC50 [2] [µM] | MIC [3] [µM] | MIC [4] [µM] | IC50 [5] [µM]
Nc1ccc(S(=O)(=O)c2ccc(NCc3cnc4nc(N)[nH]c(=O)c4n3)cc2)cc1 | 197 (≈ 83.4 µg/mL) | 11.3 | 236 | 236 | 17.8
COc1ncnc(NS(=O)(=O)c2ccc(NCc3cnc4nc(NC(C)=O)[nH]c(=O)c4n3)cc2)c1OC | 3.8 (≈ 2 µg/mL) | – | 10.1 | > 644 | –
CC(=O)Nc1nc2ncc(CNc3ccc(S(=O)(=O)Nc4ccccn4)cc3)nc2c(=O)[nH]1 | 2.7 (≈ 1.26 µg/mL) | – | 6.3 | 669 | –
Cc1noc(NS(=O)(=O)c2ccc(NCc3cnc4nc(N)[nH]c(=O)c4n3)cc2)c1C | 28.3 (≈ 12.5 µg/mL) | 8.1 | 47 | > 412 | 22.5
Nc1nc2ncc(CNc3ccc(S(=O)(=O)Nc4ncccn4)cc3)nc2c(=O)[nH]1 | 17.1 (≈ 7.27 µg/mL) | 9.4 | 78 | > 470 | 19.3
COc1cc(Cc2cnc(N)nc2N)cc(OC)c1OC [TRIMETHOPRIM] | 1.7 (≈ 0.494 µg/mL) | – | 0.7 | 1.4 | –
CC1(C)S[C@@H]2[C@H](NC(=O)[C@H](N)c3ccccc3)C(=O)N2[C@H]1C(=O)O [AMPICILLIN] | 1.58 (≈ 0.552 µg/mL) | – | 2.1 | 2 | –
COc1cc(NS(=O)(=O)c2ccc(NCc3cnc4nc(NC(C)=O)[nH]c(=O)c4n3)cc2)nc(OC)n1 | 1.6 (≈ 0.844 µg/mL) | – | 3.4 | 537 | –
COc1ncnc(NS(=O)(=O)c2ccc(NCc3cnc4nc(N)[nH]c(=O)c4n3)cc2)c1OC | 34.3 (≈ 16.7 µg/mL) | 11.5 | 172 | > 412 | 15.2
COc1cc(NS(=O)(=O)c2ccc(NCc3cnc4nc(N)[nH]c(=O)c4n3)cc2)nc(OC)n1 | 17.2 (≈ 8.35 µg/mL) | 1.9 | 86 | > 412 | 26.8
CC(=O)Nc1nc2ncc(CNc3ccc(S(=O)(=O)c4ccc(N)cc4)cc3)nc2c(=O)[nH]1 | 25 (≈ 11.6 µg/mL) | – | 50 | > 934 | –
Cc1cc(NS(=O)(=O)c2ccc(NCc3cnc4nc(N)[nH]c(=O)c4n3)cc2)no1 | 10.9 (≈ 4.67 µg/mL) | 3.4 | 29 | 467 | 20.6
CC(=O)NS(=O)(=O)c1ccc(NCc2cnc3nc(N)[nH]c(=O)c3n2)cc1 | 136 (≈ 53 µg/mL) | 17.1 | > 200 | > 514 | 18.6
O=C(N[C@H](CO)[C@H](O)c1ccc([N+](=O)[O-])cc1)C(Cl)Cl [CHLORAMPHENICOL] | 8.5 (≈ 2.75 µg/mL) | – | 9.7 | 9.7 | –
CC(=O)Nc1nc2ncc(CNc3ccc(S(=O)(=O)Nc4ncccn4)cc3)nc2c(=O)[nH]1 | 1.6 (≈ 0.748 µg/mL) | – | 6.2 | 666 | –
CC(=O)Nc1nc2ncc(CNc3ccc(S(=O)(=O)Nc4cc(C)on4)cc3)nc2c(=O)[nH]1 | 0.8 (≈ 0.376 µg/mL) | – | 1.5 | 263 | –
Nc1nc2ncc(CNc3ccc(S(=O)(=O)Nc4ccccn4)cc3)nc2c(=O)[nH]1 | 29.5 (≈ 12.5 µg/mL) | 2.5 | 98 | > 471 | > 62.5
CC(=O)Nc1nc2ncc(CNc3ccc(S(=O)(=O)Nc4onc(C)c4C)cc3)nc2c(=O)[nH]1 | 1.5 (≈ 0.727 µg/mL) | – | 5.9 | 249 | –
CC(=O)Nc1nc2ncc(CNc3ccc(S(=O)(=O)NC(C)=O)cc3)nc2c(=O)[nH]1 | 22 (≈ 9.49 µg/mL) | – | 58 | > 934 | –
